Results published in paper PMC3535304 (Bioorganic & medicinal chemistry, 2012).
“Also recorded” adds a separate entry of the source. Read-outs that look alike come from different tables or passages of the source.

Assays:
[1] = test system: HeLa cells; details: read-out: IC50 (cell growth inhibition), mean ± SE, ref [12]; cited from earlier work
[2] = test system: A549 cells; details: read-out: IC50 (cell growth inhibition), cited from earlier work
[3] = test system: HT-29 cells; details: read-out: IC50 (cell growth inhibition); HT-29, mean ± SE; ref [12]; cited from earlier work
[4] = test system: HL-60 cells; details: read-out: IC50 (cell growth inhibition); HL-60, mean ± SE; ref [12]; cited from earlier work
[5] = test system: Jurkat cells; details: read-out: IC50 (cell growth inhibition), mean ± SE, ref [12]; cited from earlier work
[6] = test system: MCF-7 cells; details: read-out: IC50 (cell growth inhibition); MCF-7, mean ± SE; ref [12]; cited from earlier work
[7] = target: bovine brain tubulin (Bos taurus, UniProt P81947+Q6B856); assay: Inhibition of tubulin polymerization; type: biochemical; details: read-out: Tubulin assembly IC50; tubulin at 10 μM, 20 min incubation
Sequence of bovine brain tubulin (Q6B856 whole entry): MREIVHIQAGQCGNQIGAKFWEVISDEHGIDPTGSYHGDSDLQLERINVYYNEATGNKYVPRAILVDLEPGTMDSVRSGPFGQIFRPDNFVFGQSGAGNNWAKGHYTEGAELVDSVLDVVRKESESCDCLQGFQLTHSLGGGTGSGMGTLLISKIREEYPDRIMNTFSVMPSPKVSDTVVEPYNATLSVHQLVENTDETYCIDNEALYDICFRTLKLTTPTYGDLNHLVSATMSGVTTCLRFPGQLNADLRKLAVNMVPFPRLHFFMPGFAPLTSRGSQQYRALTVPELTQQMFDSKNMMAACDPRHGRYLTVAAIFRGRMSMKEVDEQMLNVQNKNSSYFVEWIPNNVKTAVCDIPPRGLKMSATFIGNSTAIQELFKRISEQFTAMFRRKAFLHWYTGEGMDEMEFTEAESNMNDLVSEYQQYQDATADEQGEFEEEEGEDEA
Sequence of bovine brain tubulin (P81947 whole entry): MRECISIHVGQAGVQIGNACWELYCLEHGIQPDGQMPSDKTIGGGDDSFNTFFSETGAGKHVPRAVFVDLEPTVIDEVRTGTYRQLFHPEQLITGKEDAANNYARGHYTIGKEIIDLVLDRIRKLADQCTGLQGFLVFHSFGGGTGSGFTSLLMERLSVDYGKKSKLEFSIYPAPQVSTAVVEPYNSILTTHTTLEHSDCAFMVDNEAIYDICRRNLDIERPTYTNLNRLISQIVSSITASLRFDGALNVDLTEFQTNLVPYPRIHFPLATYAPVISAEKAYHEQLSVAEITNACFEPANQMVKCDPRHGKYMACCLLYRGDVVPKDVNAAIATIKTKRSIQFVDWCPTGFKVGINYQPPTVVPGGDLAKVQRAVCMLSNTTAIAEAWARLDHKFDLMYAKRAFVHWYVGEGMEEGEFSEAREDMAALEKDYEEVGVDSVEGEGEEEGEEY

[8] = test system: MCF-7 cells; assay: In vitro antiproliferative assay; type: cell-based, human; details: 3e vs 2e, 3b vs 2b
[9] = test system: HT-29 cells; assay: In vitro antiproliferative assay; type: cell-based, human; details: 3d vs 2d, 3e vs 2e
[10] = test system: cyclin B; assay: Western blot analysis in HeLa cells; type: cell-based, human; details: 48 h
Procedure, shortened: (§1)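 HeLa cells were exposed to test compound for 24 or 48 h, washed in cold PBS, and lysed on ice for 30 min. Cleared lysate (20 μg protein, BCA) was run on 7.5–15% SDS-PAGE and moved to PVDF. Primary antibodies (2 h, room temperature) were procaspase-2, cleaved caspase-8, cleaved caspase-3, PARP and cyclin B1, followed by peroxidase secondary and ECL. Membranes were reprobed for β-actin.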

[11] = test system: HeLa cells; assay: Annexin-V/PI apoptosis assay; type: cell-based, human; details: 250 or 500 nM, 24 or 48 h
Procedure, shortened: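 HeLa cells exposed to test compound for 24 or 48 h, then labelled with annexin-V-FITC (kit protocol) and propidium iodide together. Red (PI) and green (FITC) fluorescence read by flow cytometry. Maximum DMSO 0.25%. Mean ± SEM of three independent experiments.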

[12] = test system: HeLa cells; assay: Flow cytometric analysis of cell cycle distribution; type: cell-based, human; details: 24 h, range tested 31 to 500 nM
Procedure, shortened: (§2)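 Exponentially growing cells (5 × 10⁵) were treated 24 h with test compound at 31–500 nM. They were then fixed in ice-cold 70% ethanol and treated with lysis buffer containing RNase A and 0.1% Triton X-100. DNA was stained with propidium iodide and content measured by flow cytometry, with cycle phases taken from DNA histograms. Mean ± SEM of three independent experiments.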

[13] = test system: caspase-8; assay: Western blot analysis in HeLa cells; type: cell-based, human; details: 24 or 48 h
Procedure, shortened: as §1

[14] = test system: mitochondrial polarization and ROS production; assay: Mitochondrial functions; type: cell-based; details: data not shown
[15] = test system: caspase-9; assay: Western blot analysis in HeLa cells; type: cell-based, human; details: data not shown
[16] = test system: caspase-3; assay: Western blot analysis in HeLa cells; type: cell-based, human; details: 24 and 48 h
Procedure, shortened: as §1

[17] = test system: six human cancer cell lines (HeLa, A549, HL-60, Jurkat, MCF-7, HT-29); assay: Antiproliferative activity across the panel of six human cancer cell lines; type: cell-based; details: read-out: IC50 values against the six cell lines (range)
Procedure, shortened: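 Jurkat and HL-60 cells were grown in RPMI-1640; MCF-7, A549, HeLa and HT-29 in DMEM; all media had 10% FBS plus penicillin/streptomycin. Cells were seeded at 8 × 10³/well, held 18 h at 37 °C in 5% CO₂, then given fresh medium with test compound (DMSO stocks, ≤0.25% final) for 72 h. Viability was read by MTT. […] Mean ± SE, ≥3 experiments.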

[18] = test system: caspase-2; assay: Western blot analysis in HeLa cells; type: cell-based, human; details: 24 or 48 h
Procedure, shortened: as §1

[19] = test system: Jurkat cells; assay: Flow cytometric analysis of cell cycle distribution; type: cell-based, human; details: 24 h
Procedure, shortened: as §2

[20] = test system: Jurkat cells; assay: In vitro antiproliferative assay; type: cell-based; details: Homo sapiens, 72 h, read-out: IC50 (cell growth inhibition)
Procedure, shortened: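 Jurkat cells were grown in RPMI-1640 with 10% FBS, penicillin G (115 units/mL) and streptomycin (115 μg/mL). Cells were seeded at 8 × 10³ per well and held 18 h at 37 °C in 5% CO₂. Medium was then replaced with fresh medium containing the test compound (DMSO ≤0.25% final) at various concentrations for 72 h. Viability was read by MTT.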

[21] = test system: LoVo cells; details: read-out: IC50 (cell growth inhibition), ref [8]; cited from earlier work
[22] = test system: LoVo^Doxo cells; details: IC50 LoVo^Doxo / IC50 LoVo; ref [8]; cited from earlier work
[23] = test system: A549-T12 cells; details: ref [8], cited from earlier work
[24] = test system: CEM^Vbl100 cells; assay: Cell growth inhibition, drug resistant cell line; type: cell-based; details: Homo sapiens, CEM/VBL100, read-out: IC50 (cell growth inhibition)
Procedure, shortened: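 Growth inhibition was read by MTT after 72 h exposure to a range of test-compound concentrations at 37 °C in 5% CO₂. DMSO was ≤0.25% final.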

[25] = test system: CEM cells; assay: Cell growth inhibition, parental line of drug resistant pair; type: cell-based; details: Homo sapiens, CCRF-CEM, read-out: IC50 (cell growth inhibition)

IC50 [7] | Structure (SMILES) | IC50 [1] | IC50 ([2]; A549, mean ± SE, ref [12]) | IC50 [3] | IC50 [4] | IC50 [5] | IC50 [6] | further results
740 ± 10 nM | COc1cc(-c2nc(N)sc2-c2ccc3ccccc3c2)cc(OC)c1OC [2a] | 1.6 ± 0.6 nM | 3.8 ± 0.6 nM | 23.9 ± 3.9 nM | 2.7 ± 0.3 nM | 3.3 ± 0.9 nM | 51.2 ± 9.2 nM | –
440 ± 10 nM | COc1cc(-c2nc(N)sc2-c2ccc(C)cc2)cc(OC)c1OC [2b] | 0.73 ± 0.2 nM | 42.8 ± 5.7 nM | 12.4 ± 5.1 nM | 3.9 ± 1.1 nM | 3.9 ± 0.6 nM | 280 ± 69.8 nM | –
– | COc1cc(-c2nc(N)sc2-c2ccc(C(F)(F)F)cc2)cc(OC)c1OC [2c] | 3.2 ± 0.4 nM | 357 ± 65 nM | 221 ± 50.2 nM | 5.1 ± 1.1 nM | 8.5 ± 1.2 nM | 0.4 ± 0.1 nM | –
610 ± 50 nM | CCOc1ccc(-c2sc(N)nc2-c2cc(OC)c(OC)c(OC)c2)cc1 [2e] | 0.03 ± 0.005 nM | 0.09 ± 0.01 nM | 38.2 ± 11.4 nM | 0.9 ± 0.3 nM | 0.14 ± 0.05 nM | 44 ± 6.3 nM | –
– | CNc1nc(-c2cc(OC)c(OC)c(OC)c2)c(-c2ccc(C)cc2)s1 [3b, 4-(3,4,5-Trimethoxyphenyl)-N-methyl-5-p-tolylthiazol-2-amine] | – | – | – | – | – | – | fold more potent than 2-amino counterpart [8]: ~28 fold
– | CNc1nc(-c2cc(OC)c(OC)c(OC)c2)c(-c2ccc(OC)cc2)s1 [3d, 4-(3,4,5-Trimethoxyphenyl)-5-(4-methoxyphenyl)-N-methylthiazol-2-amine] | – | – | – | – | – | – | fold more potent than 2-amino counterpart [9]: 2 fold
– | CCOc1ccc(-c2sc(NC)nc2-c2cc(OC)c(OC)c(OC)c2)cc1 [3e, 5-(4-Ethoxyphenyl)-4-(3,4,5-trimethoxyphenyl)-N-methylthiazol-2-amine] | – | – | – | – | – | – | cyclin B expression [10]: slight decrease; induction of apoptotic (annexin-V positive) cells [11]: Analogous behaviour but with a stronger effect; concentration at which G2/M accumulation was first observed [12]: 31 nM; caspase-8 activation (appearance of cleavage product) [13]: clear caspase-8 and caspase-2 activation; effect on mitochondrial polarization and ROS production [14]: did not cause mitochondrial depolarization; also recorded: only slightly affected; caspase-9 activation [15]: did not induce activation of caspase-9; caspase-3 activation [16]: clear activation of caspase-3; cleavage of caspase-3 substrate PARP [16]: cleavage of the caspase-3 substrate PARP; IC50 [17]: 1.7 to 38 nM; fold more potent than 2-amino counterpart [9]: 10 fold; caspase-2 activation (disappearance of uncleaved protein) [18]: clear caspase-8 and caspase-2 activation
– | COc1cc(-c2nc(C)sc2-c2ccc3ccccc3c2)cc(OC)c1OC [3k, 4-(3,4,5-Trimethoxyphenyl)-2-methyl-5-(naphthalen-2-yl)thiazole] | – | – | – | – | – | – | induction of apoptotic (annexin-V positive) cells [11]: significant induction of apoptotic cells; concentration at which G2/M accumulation was first observed [12]: 125 nM; caspase-8 activation (appearance of cleavage product) [13]: clear caspase-8 and caspase-2 activation; effect on mitochondrial polarization and ROS production [14]: only slightly affected; caspase-9 activation [15]: did not induce activation of caspase-9; caspase-3 activation [16]: clear activation of caspase-3; cleavage of caspase-3 substrate PARP [16]: cleavage of the caspase-3 substrate PARP; caspase-2 activation (disappearance of uncleaved protein) [18]: clear caspase-8 and caspase-2 activation; concentration at which G2/M accumulation was first observed [19]: 125 nM
– | COc1ccc(/C=C\c2cc(OC)c(OC)c(OC)c2)cc1O [CA-4, Combretastatin A-4] | – | – | – | – | – | – | IC50 [20]: 5 ± 0.6 nM
– | COc1cccc2c1C(=O)c1c(O)c3c(c(O)c1C2=O)C[C@@](O)(C(=O)CO)C[C@@H]3O[C@H]1C[C@H](N)[C@H](O)[C@H](C)O1 [Doxorubicin] | – | – | – | – | – | – | IC50 [21]: 120 ± 30 nM; Resistance ratio [22]: 109.6
– | CC(=O)O[C@H]1C(=O)[C@@]2(C)[C@H]([C@H](OC(=O)c3ccccc3)[C@]3(O)C[C@H](OC(=O)[C@H](O)[C@@H](NC(=O)c4ccccc4)c4ccccc4)C(C)=C1C3(C)C)[C@]1(OC(C)=O)CO[C@@H]1C[C@@H]2O [Taxol] | – | – | – | – | – | – | Resistance ratio ([23]; IC50 A549-T12 / IC50 A549): 10.4; IC50 ([23]; read-out: IC50 (cell growth inhibition), A549-T12): 75.2 ± 12.5 nM; IC50 ([2]; A549, ref [8]): 7.2 ± 0.1 nM
– | CC[C@]1(O)C[C@@H]2CN(CCc3c([nH]c4ccccc34)[C@@](C(=O)OC)(c3cc4c(cc3OC)N(C)[C@H]3[C@@](O)(C(=O)OC)[C@H](OC(C)=O)[C@]5(CC)C=CCN6CC[C@]43[C@@H]65)C2)C1 [Vinblastine] | – | – | – | – | – | – | IC50 [24]: 205 ± 46 nM; IC50 [25]: 0.8 ± 0.1 nM

Structure (SMILES) | IC50 [7] | IC50 [1] | IC50 ([2]; A549, mean ± SE, ref [12]) | IC50 [3] | IC50 [4] | IC50 [5] | IC50 [6] | further results
COc1ccc(-c2sc(N)nc2-c2cc(OC)c(OC)c(OC)c2)cc1 [2d] | 1100 ± 70 nM | 2.3 ± 0.2 nM | 20.2 ± 1.7 nM | 11.7 ± 3.9 nM | 3.2 ± 1.2 nM | 2.1 ± 0.4 nM | 60.9 ± 8.4 nM | –
